ChEMBL document CHEMBL2380254, “Optimization of tocotrienols as antiproliferative and antimigratory leads” (Eur J Med Chem, 2013)

Assays:
Format in all cases: functional
M14 = assay: Growth inhibition of human M14 cells assessed as cell growth at 10 uM after 48 hrs by sulforhodamine B assay; details: M14, 48 h, read-out: Activity
Procedure, shortened: (§1)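 NCI-60 single-dose screen at 10 µM: cells in RPMI 1640 with 5% FBS, preincubated 24 h, then exposed 48 h at 37 °C. TCA fixation (16% final for suspension cells), SRB staining, absorbance 515 nm. Percent growth relative to time-zero and untreated control plates; negative values indicate cell kill.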

NCI-H23 = assay: Growth inhibition of human NCI-H23 cells after 48 hrs by sulforhodamine B assay; details: NCI-H23, 48 h
Procedure, shortened: (§2)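 NCI-60 panel cells grown in RPMI 1640 with 5% FBS and 2 mM L-glutamine, seeded at 5000–40,000 cells/well and preincubated 24 h. Five 10-fold dilutions (0.001–100 µM) from DMSO stocks were added for 48 h at 37 °C. Adherent cells were fixed with cold TCA (10% final) for 60 min at 4 °C, stained with 0.4% SRB, and read at 515 nm. GI50 was set where 100×(T−T0)/(C−T0)=50.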

T47D = assay: Growth inhibition of human T47D cells assessed as cell growth at 10 uM after 48 hrs by sulforhodamine B assay; details: read-out: Activity
Procedure, shortened: (§3)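 Single-dose NCI-60 test at 10 µM. Cells were grown in RPMI 1640 with 5% FBS and 2 mM L-glutamine, preincubated 24 h, with T0 plates TCA-fixed. Exposure was 48 h at 37 °C, 5% CO2. Cells were fixed with cold TCA (final 10%, 4 °C, 60 min), stained with SRB and read at 515 nm. Percent growth was taken relative to T0 and untreated control; negative values denote cell kill.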

[1] = Growth inhibition of human NCI-ADR-RES cells assessed as cell growth at 10 uM after 48 hrs by sulforhodamine B assay; details: read-out: Activity
Procedure, shortened: (§4)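 Single-dose NCI-60 screen: adherent cells in RPMI 1640 with 5% FBS were exposed to 10 µM for 48 h at 37 °C after a 24 h preincubation. They were fixed in situ with cold TCA (10% final), stained with 0.4% SRB in 1% acetic acid, solubilized in 10 mM Tris base, and read at 515 nm. Percent growth was taken relative to time-zero and control plates.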

[2] = Growth inhibition of human Hs 578T cells after 48 hrs by sulforhodamine B assay
Procedure, shortened: (§5)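 NCI-60 screen: cells in RPMI 1640 with 5% FBS and 2 mM glutamine, 5000–40,000 cells/well, preincubated 24 h. Five concentrations (10-fold dilutions; 100 to 0.001 µM) applied for 48 h at 37 °C. TCA fixation, SRB stain, absorbance at 515 nm. Time-zero plates included; GI50 where 100×(T−T0)/(C−T0)=50.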

NCI-H460 = assay: Growth inhibition of human NCI-H460 cells assessed as cell growth at 10 uM after 48 hrs by sulforhodamine B assay; details: NCI-H460, 48 h, read-out: Activity; procedure, shortened: as §4
DU-145 = assay: Growth inhibition of human DU145 cells after 48 hrs by sulforhodamine B assay; details: DU-145, 48 h; procedure, shortened: as §5
SK-OV-3 = assay: Growth inhibition of human SKOV3 cells after 48 hrs by sulforhodamine B assay; details: SK-OV-3, 48 h
Procedure, shortened: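 NCI-60 five-dose screen. Cells were grown in RPMI 1640 with 5% FBS and 2 mM L-glutamine, plated at 5000–40,000 cells/well and incubated 24 h before dosing, with T0 plates TCA-fixed. DMSO stocks were diluted to doses of […] and exposed 48 h at 37 °C, 5% CO2. Cells were fixed with cold TCA (final 10%, 60 min, 4 °C), stained with 0.4% SRB in 1% acetic acid for 10 min, solubilized in 10 mM trizma base and read at 515 nm. GI50 is where 100×(T−T0)/(C−T0)=50.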

Malme-3M = assay: Growth inhibition of human MALME-3M cells after 48 hrs by sulforhodamine B assay; procedure, shortened: as §2
HCT-15 = assay: Growth inhibition of human HCT15 cells assessed as cell growth at 10 uM after 48 hrs by sulforhodamine B assay; details: HCT-15, 48 h, read-out: Activity; procedure, shortened: as §1
MDA-MB-435 = assay: Growth inhibition of human MDA-MB-435 cells assessed as cell growth at 10 uM after 48 hrs by sulforhodamine B assay; details: MDA-MB-435, 48 h, read-out: Activity; procedure, shortened: as §4
[3] = Growth inhibition of human EKVX cells after 48 hrs by sulforhodamine B assay; procedure, shortened: as §5
SK-MEL-2 = assay: Growth inhibition of human SK-MEL-2 cells after 48 hrs by sulforhodamine B assay; details: SK-MEL-2, 48 h; procedure, shortened: as §2
OVCAR-5 [4] = assay: Growth inhibition of human OVCAR5 cells assessed as cell growth at 10 uM after 48 hrs by sulforhodamine B assay; details: OVCAR-5, 48 h, read-out: Activity; procedure, shortened: as §4
SR = assay: Growth inhibition of human SR cells assessed as cell growth at 10 uM after 48 hrs by sulforhodamine B assay; details: read-out: Activity
Procedure, shortened: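 Suspension line in RPMI 1640 with 5% FBS, single 10 µM dose for 48 h. Settled cells were fixed with TCA (final 16%), then SRB-stained and read at 515 nm. Percent growth was taken versus T0 and control; negative values denote cytotoxicity.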

HL-60(TB) = assay: Growth inhibition of human HL-60(TB) cells after 48 hrs by sulforhodamine B assay; details: HL-60, 48 h
Procedure, shortened: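 HL-60(TB) cells (suspension) grown in RPMI 1640 with 5% FBS and 2 mM L-glutamine. They were plated and preincubated for 24 h, with T0 plates fixed at that point. Drug was given at five 10-fold dilutions for 48 h at 37 °C. Settled cells were fixed with TCA (16% final), stained with 0.4% SRB in 1% acetic acid and read at 515 nm. GI50 was taken where 100×(T−T0)/(C−T0)=50.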

A549 = assay: Growth inhibition of human A549/ATCC cells after 48 hrs by sulforhodamine B assay; details: A549, 48 h; procedure, shortened: as §5
HT-29 = assay: Growth inhibition of human HT-29 cells assessed as cell growth at 10 uM after 48 hrs by sulforhodamine B assay; details: HT-29, 48 h, read-out: Activity; procedure, shortened: as §1
[5] = Growth inhibition of human NCI-ADR-RES cells after 48 hrs by sulforhodamine B assay; procedure, shortened: as §2
OVCAR-4 = assay: Growth inhibition of human OVCAR4 cells assessed as cell growth at 10 uM after 48 hrs by sulforhodamine B assay; details: OVCAR-4, 48 h, read-out: Activity; procedure, shortened: as §4
MCF7 = assay: Growth inhibition of human MCF7 cells assessed as cell growth at 10 uM after 48 hrs by sulforhodamine B assay; details: MCF7, 48 h, read-out: Activity; procedure, shortened: as §4
SNB-19 = assay: Growth inhibition of human SNB19 cells assessed as cell growth at 10 uM after 48 hrs by sulforhodamine B assay; details: SNB-19, 48 h, read-out: Activity; procedure, shortened: as §3
OVCAR-5 [6] = assay: Growth inhibition of human OVCAR5 cells after 48 hrs by sulforhodamine B assay; details: OVCAR-5, 48 h; procedure, shortened: as §2
[7] = Growth inhibition of human HCC2998 cells after 48 hrs by sulforhodamine B assay; details: HCC 2998, 48 h; procedure, shortened: as §5

Structure (SMILES) | growth at 10 µM (M14) [%] | GI50 (NCI-H23) [µM] | growth at 10 µM (T47D) [%] | growth at 10 µM [1] [%] | GI50 [2] [µM] | growth at 10 µM (NCI-H460) [%] | GI50 (DU-145) [µM] | GI50 (SK-OV-3) [µM] | GI50 (Malme-3M) [µM] | growth at 10 µM (HCT-15) [%] | growth at 10 µM (MDA-MB-435) [%] | GI50 [3] [µM] | GI50 (SK-MEL-2) [µM] | growth at 10 µM (OVCAR-5 [4]) [%] | growth at 10 µM (SR) [%] | GI50 (HL-60(TB)) [µM] | GI50 (A549) [µM] | growth at 10 µM (HT-29) [%] | GI50 [5] [µM] | growth at 10 µM (OVCAR-4) [%] | also measured
CC(C)=CCC/C(C)=C/CC/C(C)=C/CC[C@]1(C)CCc2c3c(cc(C)c2O1)OCN(CCCCCCO)C3 | -90.8 | 4.57 | -51.6 | -64.1 | 0.814 | -15.7 | 1 | 2.62 | 6.25 | 5.75 | -48.1 | 5.31 | 5.66 | 33.4 | -38 | 1.37 | 0.607 | -25.8 | 1.13 | -95.5 | growth at 10 µM (MCF7): -90.4%; growth at 10 µM (SNB-19): -6.48%; GI50 (OVCAR-5 [6]): 2.55 µM; GI50 [7]: 0.663 µM
CC(C)=CCC/C(C)=C/CC/C(C)=C/CC[C@]1(C)CCc2c3c(cc(C)c2O1)OCN(CCCCO)C3 | -45.8 | 17.5 | -7.14 | -68.8 | 18.5 | -20.4 | 16.7 | 16.4 | 22.4 | -53.9 | -31.8 | 19.6 | 18.9 | 6.91 | -40.9 | 18.8 | 15.5 | 2.06 | 16.8 | -94.8 | growth at 10 µM (MCF7): -81.2%; growth at 10 µM (SNB-19): -28.3%; GI50 (OVCAR-5 [6]): 17.3 µM; GI50 [7]: 9.78 µM
CC(C)=CCC/C(C)=C/CC/C(C)=C/CC[C@]1(C)CCc2c3c(cc(C)c2O1)OCN(CCCCCO)C3 | 57.9 | 6.67 | 59.5 | 43.1 | 7.26 | -70.2 | 6.28 | 6.85 | 6.9 | 62.3 | 44.7 | 6.08 | 7.47 | 87.3 | -16.9 | 6.26 | 6.19 | -34.9 | 5.89 | 43.3 | growth at 10 µM (MCF7): -63.6%; growth at 10 µM (SNB-19): 82%; GI50 (OVCAR-5 [6]): 5.93 µM; GI50 [7]: 2.53 µM
